# AP ELISA ortho: alternative pathway complement inhibition, orthogonal assay; Human serum alternative complement pathway, LPS-coated ELISA, C3 deposition; tested in compound mixtures; inhibition, % at 5 µM; actives 0.08% (n = 62,000);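 active means inhibition above 30% in each of the two pooled mixtures holding the compound, so the lower value exceeds 30%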;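 further: 0% = serum in Mg-EGTA without compound and 100% = EDTA serum blank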
#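 Test system: human serum complement alternative pathway, C3 deposition onto LPS / Medium: Mg2+-EGTA GVB++ buffer containing human serum at 1:15 dilution / Probe or stimulus: Plate-bound LPS / Times: 1 h at 37 °C / Signal: ELISA with HRP anti-human C3 antibody, TMB substrate, absorbance 450 nm / Measure: percent inhibition / Repeats: two pool placements per compound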
# E coli RNAP: inhibitors of Escherichia coli RNA polymerase | P0A8V2 | E. coli RNA polymerase, fluorescence transcription assay | inhibition, %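 (tested at 10 µM)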 | actives 0.2% (n = 62,000) | AID 559; in the data active means inhibition above about 20%;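 further: 0% = enzyme without compound and 100% = no enzyme blank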
# hDAT+cocaine: changed human dopamine transporter uptake under cocaine IC80; AID 449768; actives 1.3% (n = 110,000); Q01959; LLC-PK1 hDAT cells, [14C]-dopamine uptake with cocaine IC80; actives deviate in either direction; B-score at 10 µM;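 active means Z score or B-score, a plate-position-corrected score, falls beyond the plate's 99.7% confidence bounds, in either direction; inactive means both scores lie inside the 99.7% bounds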;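 further: scored against the spread of the other compound wells on the same plate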
# D1 allo mod: allosterically modulates the human D1 dopamine receptor; P21728; HEK293 D1, CRE-luciferase, dopamine EC30 potentiation; actives deviate in either direction; B-score at 10 µM; actives 5.9% (n = 58,000); AID 641;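 active means luminescence count or its row- and column-corrected plate score outside the 99.7% band of the plate's sample wells, on either side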
# Target sequence (P21728 whole entry, looked up): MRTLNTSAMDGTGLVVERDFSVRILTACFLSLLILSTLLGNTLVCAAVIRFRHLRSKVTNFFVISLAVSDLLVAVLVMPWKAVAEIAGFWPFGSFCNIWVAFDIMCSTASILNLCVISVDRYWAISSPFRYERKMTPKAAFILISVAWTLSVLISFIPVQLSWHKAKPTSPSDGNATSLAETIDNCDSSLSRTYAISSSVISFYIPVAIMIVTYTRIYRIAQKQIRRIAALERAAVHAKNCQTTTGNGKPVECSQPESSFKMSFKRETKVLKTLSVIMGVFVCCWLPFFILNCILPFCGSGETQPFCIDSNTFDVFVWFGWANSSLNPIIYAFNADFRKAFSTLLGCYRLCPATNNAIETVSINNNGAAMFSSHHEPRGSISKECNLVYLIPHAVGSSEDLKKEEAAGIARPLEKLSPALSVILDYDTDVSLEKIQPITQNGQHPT
# HEK293 NFkB inh: lowers PMA/ionomycin-induced NF-kB signal in HEK293 cells | HEK-293 NF-kB luciferase reporter, luminescence | actives 0.21% (n = 62,000) | AID 465 | inhibition, % at 3 µM;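 active means inhibition above the mean of all tested compounds plus 3 SD, cut at about 40% in these data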;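 further: 0% = stimulated DMSO wells and 100% = 10 µM reference inhibitor 5653914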
#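 Reagent: PMA plus ionomycin mix as NF-kB-activating stimulus. Assay system: NF-kB luciferase reporter HEK-293 cells. Technique: luminescence from luciferase substrate reagent. Incubation: 1 h compound pre-incubation, 16 h PMA/ionomycin at 37 °C. Benchmarks: DMSO only as uninhibited control, 10 µM reference inhibitor as full inhibition. Repeats: tested once.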
# D1 PAM confirm: D1 receptor (human) allosteric modulation, confirmed | HEK293 D1 CRE-luciferase, dopamine EC30 potentiation; stronger effect = higher value | luminescence at 10 µM | actives 88% (n = 2,200) | shares compounds with D1 allo mod | AID 642;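 active means luminescence in either of two replicates above the same-plate mean plus 3 SD of the low-dose dopamine control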
# D1 ag no DA: D1 (human) signaling in absence of dopamine; shares compounds with D1 allo mod; HEK293 D1 CRE-luciferase, luminescence, no dopamine; stronger effect = higher value; luminescence at 10 µM; actives 0.8% (n = 1,900); in the data active means luminescence above about 3900
# Isoprot counter: alters isoproterenol CRE-luciferase response in HEK293 cells; shares compounds with D1 allo mod; HEK293 D1 CRE-luciferase, isoproterenol EC30 counter-screen; calls only at 10 µM; actives 63% (n = 2,200); AID 647;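 active means luminescence in either replicate above plate mean of wells with a partly effective reference agonist dose plus 3 SD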;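 further: isoproterenol raises cAMP through native beta-adrenoceptor Gs so signal bypasses D1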
# Starred values were filed as active, the others as inactive; i = inactive; · = not tested or not shown; + = active, no number. This excerpt belongs to a sample that is enriched for hits.
SMILES,AP ELISA ortho,E coli RNAP,hDAT+cocaine,D1 allo mod,HEK293 NFkB inh,D1 PAM confirm,D1 ag no DA,Isoprot counter
CCOC(=O)N1CCC(NC(=O)CSCc2nc(-c3cccc(OC)c3)oc2C)CC1,5,9,-0.0013,0.02,4,·,·,·
COc1ccccc1NC(=O)N(Cc1ccc2c(c1)OCO2)Cc1nc2ccccc2c(=O)[nH]1,30,-1,0.53,4.9*,-3,5620*,1528,i
CC(C1CC1)N(C(=O)NC1CCS(=O)(=O)C1)c1ccccc1 (stereo unspecified),13,6,0.046,0.31,8,·,·,·
C/C=C(\CS(=O)(=O)c1ccccc1)S(=O)(=O)c1ccccc1,6,4,-0.73,-0.037,2,·,·,·
CCOc1nc(NCc2ccco2)nc(Nc2ccc(OC)cc2)n1,9,1,0.6,4.5*,5,10436*,1588,+
COc1ccc(-c2noc(CSc3nnc(CCc4ccccc4)n3-c3ccccc3)n2)cc1OC,6,10,2.4,7.2*,7,10480*,1584,+
CCc1cc2c(CN3CCN(CCO)CC3)cc(=O)oc2cc1O,2,-74,1.6,-0.15,8,·,·,·
CC(=O)C(C)Oc1ccc2c3c(c(=O)oc2c1)CCCC3 (stereo unspecified),9,-3,0.83,7.8*,6,8432*,·,+
CCN(CC)c1ccc(NC(=O)C2CCCN(S(=O)(=O)c3cnc[nH]3)C2)c(C)c1 (stereo unspecified),21,6,1.3,-0.14,16,·,·,·
Cc1nn(Cc2ccc(Cl)cc2)c(C)c1N,·,·,0.19,·,·,·,·,·
CCO[C@H]1OC(C(=O)NC2CC2)=C[C@@H](c2coc3ccccc3c2=O)[C@@H]1CCCO,·,·,-0.74,·,·,·,·,·
CSC1=NCCN1C(=O)c1c(F)cccc1F,12,-2,0.31,2,9,·,·,·
Cc1ccc(C)n1-c1sc2c(c1C#N)CCCC2,·,·,1.5,·,·,·,·,·
CCOC(=O)Nc1sc(C(=O)N(CC)CC)c(C)c1C(=O)OCC,-8,7,1.9,5.1*,7,14176*,1880,i
O=C(O)C1C2C=CC(O2)C1C(=O)NCCCn1ccnc1 (stereo unspecified),7,-5,-1.1,0.62,10,·,·,·
CCCCn1c(NCCC)nc2c1c(=O)[nH]c(=O)n2C,8,12,0.046,5.9*,14,9640*,1280,i
O=C(NCC1COc2ccccc2O1)C1CCC(CNc2c(N3CCCCC3)c(=O)c2=O)CC1 (stereo unspecified),-2,5,0.7,·,6,·,·,·
Cc1nnc(SCC(=O)N2c3ccccc3Sc3ccccc32)n1N,19,1,-0.016,-0.1,9,·,·,·
Cn1c(=O)[nH]c(=O)c2c1nc(N1CCCC1)n2CCCSc1nc2ccccc2o1,17,4,0.22,5.3*,19,17352*,2232,+
COc1ccc(Nc2nc3ccccc3nc2C)cc1,19,·,2.1,3.1*,17,8152*,·,i
C/C(CCc1oc2ccccc2c1-c1ccc(C)o1)=N/O,3,·,0.17,7.2*,10,9460*,1544,i
COc1ccc(C2N=C(Nc3ccc(C)cc3)Nc3nc(C)cc(=O)n32)cc1 (stereo unspecified),15,6,1.4,-0.98,10,·,·,·
CCCc1cc(=O)[nH]c(NCc2ccc(Cl)cc2)n1,5,1,0.59,2.8*,2,8064*,1432,i
O=c1c2ccccc2c2ccccc2c(=O)n1Cc1cccnc1,7,8,-0.43,2.8*,17,7060,1648,i
O=[N+]([O-])c1cc(Br)c(O)c(/C=N/Nc2nnnn2-c2cccc3ccccc23)c1,·,·,-1.8,·,·,·,·,·
SMILES,AP ELISA ortho,E coli RNAP,hDAT+cocaine,D1 allo mod,HEK293 NFkB inh,D1 PAM confirm,D1 ag no DA,Isoprot counter
CCOc1ccccc1NC(=O)C1C2C=CC(C2)C1C(=O)O (stereo unspecified),·,·,-1.3,·,·,·,·,·
CCc1nc2n[nH]c(N)c2c2c1CCCC2,·,2,-0.32,·,·,·,·,·
CC(C)NC(=S)N/N=C1\CCCCC1C1CCCCC1 (stereo unspecified),·,·,0.26,·,·,·,·,·
COCc1cc(C)nc2sc(C(=O)N3CCN(c4ccccc4)CC3)c(N)c12,0,11,1.2,4.6*,8,8080*,1512,i
CCN1CCC2(CC1)C(C#N)=C(N)Oc1c2sc2nc(C)cc(C)c12,-13,10,0.039,-3,-8,·,·,·
COc1ccc(Cn2c(N)c(C#N)c3nc4ccccc4nc32)cc1OC,15,6,0.65,5.1*,·,11232*,1656,+
CCc1c(C)nc2cc(-c3cc(OC)cc(OC)c3)nn2c1N1CCCC1,8,4,1.7,0.71,2,·,·,·
N#CCc1c(C#N)c(N)nc(N2CCN(S(=O)(=O)c3ccccc3)CC2)c1C#N,10,5,-0.33,5.5*,16,11684*,1432,+
CCSc1nncn1/N=C/c1ccc(OC)c(OC)c1,13,0,0.75,8.3*,7,15592*,1796,+
CCOC(=O)N1CCN(c2ncnc3c2oc2nc(C)c4c(c23)CC(C)(C)OC4)CC1,10,4,·,1.7,12,·,·,·
CC(=O)n1c2ccccc2c2nc(NC(C)C)sc21,11,5,0.77,6.4*,4,8636*,1696,+
COC(=O)c1ccc(Oc2cc(C)nc(-n3nc(C)cc3C)n2)cc1,13,·,-0.65,7.8*,37,18884*,1876,+
COc1ccc(N2CCN(CC(O)COc3ccc4c(c3)CCC4)CC2)cc1 (stereo unspecified),·,·,0.02,·,·,·,·,·
Cc1sc2ncnc(SCC(=O)N3CCCC3)c2c1C,7,11,1.4,2.3*,2,7900*,1616,i
O=C(Cc1cccs1)Nc1ccccc1NC(=O)Cc1cccs1,14,3,-0.21,4.9*,11,5744,1712,i
CC1=CC(C)(C)Nc2ccc(C)cc21,-5,5,-0.28,1,6,·,·,·
CC(=O)c1c(C)[nH]c(C(=O)OCCCCN2C(=O)c3ccccc3C2=O)c1C,-4,9,-0.31,0.21,31,·,·,·
CCC1CCCCN1C(=O)CSc1nnc(-c2c[nH]c3ccccc23)o1 (stereo unspecified),-11,1,2.2,-0.67,18,·,·,·
C=CC[C@]12C[C@@H](OC)C(=O)C=C1O[C@@H](c1ccc(OC)c(OC)c1)[C@H]2C,·,·,-0.3,·,·,·,·,·
c1ccc(-c2oc3ncnc(NCCCn4ccnc4)c3c2-c2ccccc2)cc1,21,9,2.7*,3.8*,18,9476*,1872,+
CC(=O)Nc1sc(NC(=O)c2ccc(Cl)cc2)nc1-c1cccs1,·,·,-0.079,·,·,·,·,·
N#Cc1nc(-c2ccccc2F)oc1NC1CCCCC1,23,3,0.38,9.7*,10,18604*,1740,+

# From PubChem BioAssay
